Reference: ChEMBL document CHEMBL3576810, “Pentacyclic antibiotics from a tidal mud flat-derived actinomycete” (J Nat Prod, 2015)
Converted amounts (≈) assume the structure as drawn. The source made the active and inactive calls. The rule behind the calls is not given here.

Tests used:
[1] = test system: A549; test: Cytotoxicity against human A549 cells after 72 hrs by sulforhodamine B assay; assay type: functional, cell-based; conditions: A549, 72 h
Outline: (§1)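 Cells seeded at 3 × 10^4 cells/mL and exposed to a range of compound concentrations at 37 °C, 5% CO2, for 72 h. Fixed with 10% TCA for 1 h, stained with 0.4% SRB in 1% acetic acid, dye dissolved in 10 mM Tris pH 10.0. Survival expressed relative to solvent control; IC50 by nonlinear regression. Etoposide positive control.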

[2] = test system: HCT-116; test: Cytotoxicity against human HCT116 cells after 72 hrs by sulforhodamine B assay; assay type: functional, cell-based; conditions: HCT-116, 72 h; outline: as §1
[3] = Cytotoxicity against human SNU638 cells after 72 hrs by sulforhodamine B assay; assay type: functional, cell-based; conditions: SNU-638, 72 h; outline: as §1
[4] = test system: K562; test: Cytotoxicity against human K562 cells after 72 hrs by sulforhodamine B assay; assay type: functional, cell-based; conditions: K562, 72 h; outline: as §1
[5] = Cytotoxicity against human SKHEP1 cells after 72 hrs by sulforhodamine B assay; assay type: functional, cell-based; conditions: SK-HEP1, 72 h; outline: as §1
[6] = test system: MDA-MB-231; test: Cytotoxicity against human MDA-MB-231 cells after 72 hrs by sulforhodamine B assay; assay type: functional, cell-based; conditions: MDA-MB-231, 72 h; outline: as §1
[7] = test system: Staphylococcus aureus; test: Antibacterial activity against Staphylococcus aureus ATCC 25923 incubated for 12 hrs at 37 degC; assay type: functional; conditions: ATCC 25923, 12 h
Outline: (§2)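 Bacteria grown overnight in LB broth at 37 °C, centrifuged and washed twice in sterile water. DMSO compound stocks serially 2-fold diluted in Plate Count Broth over 50 to 0.8 μg/mL. Inoculum 5 × 10^5 cfu/mL final, 12 h at 37 °C. MIC taken as lowest concentration with no visible growth. Ampicillin reference.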

[8] = test system: Bacillus subtilis; test: Antibacterial activity against Bacillus subtilis ATCC 6633 incubated for 12 hrs at 37 degC; assay type: functional; conditions: ATCC 6633, 12 h; outline: as §2
[9] = test system: Kocuria rhizophila; test: Antibacterial activity against Kocuria rhizophila NBRC 12708 incubated for 12 hrs at 37 degC; assay type: functional; conditions: NBRC 12708, 12 h; outline: as §2
[10] = test system: Salmonella enterica; test: Antibacterial activity against Salmonella enterica ATCC 14028 incubated for 12 hrs at 37 degC; assay type: functional; conditions: ATCC 14028, 12 h; outline: as §2
[11] = test system: Proteus hauseri; test: Antibacterial activity against Proteus hauseri NBRC 3851 incubated for 12 hrs at 37 degC; assay type: functional; conditions: NBRC 3851, 12 h; outline: as §2
[12] = test system: Candida albicans; test: Antifungal activity against Candida albicans ATCC 10231; assay type: functional
Outline: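 C. albicans grown in YPD medium for 48 h at 28 °C, centrifuged and washed twice with sterile water. Cells (5 × 10^4 cells/mL) in potato dextrose broth with test compound in DMSO (0.5% final). DMSO solvent control; amphotericin B positive control.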

[13] = test system: Aspergillus fumigatus; test: Antifungal activity against Aspergillus fumigatus HIC 6094; assay type: functional
Outline: (§3)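 Fungi grown on potato dextrose agar for 2 weeks at 28 °C. Spores harvested, washed twice and suspended at 5 × 10^5 spores/mL, then diluted into potato dextrose broth (5 × 10^4 cells/mL) with test compound in DMSO (0.5% final). DMSO solvent control; amphotericin B positive control.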

[14] = test system: Trichophyton rubrum; test: Antifungal activity against Trichophyton rubrum NBRC 9185; assay type: functional, organism-based; outline: as §3
[15] = test system: Trichophyton mentagrophytes; test: Antifungal activity against Trichophyton mentagrophytes IFM 40996; assay type: functional, organism-based; outline: as §3
[16] = Inhibition of Staphylococcus aureus ATCC 6538p sortase A delta24 mutant using H2N-Abz-LPXTG-Dap(Dnp)-NH2 fluorescent substrate incubated for 1 hr by fluorescence based assay
Outline: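 Recombinant SrtAΔ24 (24 μg), srtA gene from S. aureus ATCC 6538p. Buffer 50 mM Tris-HCl, 150 mM NaCl, pH 7.5, 5 mM CaCl2, with 1 μg Abz-LPXTG-Dap(Dnp) peptide, 1 mM pentaglycine and compound at several concentrations (0.5% DMSO final). 1 h at 37 °C. Fluorescence read at excitation 317 nm, emission 420 nm. p-Hydroxymercuribenzoic acid positive control.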

Work on CC(=O)Cc1cc(O)c2c(c1)CCc1c-2cc2c(c1O)C(=O)c1c(O)cc(O)cc1C2=O yielded an IC50 [1] greater than 100000 nM, an IC50 [2] greater than 100000 nM and an IC50 [3] greater than 100000 nM. It also gave an IC50 [4] of 18300 nM, an IC50 [5] greater than 100000 nM and an IC50 [6] greater than 100000 nM. It also gave an MIC [7] greater than 100 µg/mL, an MIC [8] greater than 100 µg/mL and an MIC [9] greater than 100 µg/mL. The MIC [10] was greater than 100 µg/mL, the MIC [11] was greater than 100 µg/mL and the MIC [12] was “inactive”. The MIC [13] was “inactive”, the MIC [14] was “inactive” and the MIC [15] was “inactive”.

COc1ccc2oc3c(O)c4c(c(O)c3c(=O)c2c1O)-c1c(cc(CC(C)=O)c(C(=O)N[C@@](C)(CO)C(=O)O)c1O)CC4 showed an IC50 [1] of 1700 nM, an IC50 [2] of 900 nM and an IC50 [3] of 800 nM. The IC50 [4] was greater than 100000 nM, the IC50 [5] was 1900 nM and the IC50 [6] was 1200 nM. It also gave an MIC [7] of 10.5 µM, an MIC [8] of 0.7 µM and an MIC [9] of 10.5 µM. For the same molecule, the MIC [10] was 0.7 µM, the MIC [11] was 21.1 µM and the MIC [12] was 21.1 µM (≈ 12.5 µg/mL). It also gave an MIC [13] of 84.3 µM (≈ 50 µg/mL) and an IC50 [16] of 43200 nM.

In the case of CC1(C)S[C@@H]2[C@H](NC(=O)[C@H](N)c3ccccc3)C(=O)N2[C@H]1C(=O)O [AMPICILLIN], the MIC [7] is reported as 4.5 µM, the MIC [8] is reported as 1.1 µM and the MIC [9] is reported as 0.6 µM. For the same molecule, the MIC [10] was 4.5 µM and the MIC [11] was less than 0.6 µM.

Molecule COc1cc([C@@H]2c3cc4c(cc3[C@@H](O[C@@H]3O[C@@H]5CO[C@@H](C)O[C@H]5[C@H](O)[C@H]3O)[C@H]3COC(=O)[C@H]23)OCO4)cc(OC)c1O [ETOPOSIDE] has an IC50 [1] of 800 nM, an IC50 [2] of 1900 nM and an IC50 [3] of 500 nM. It also gave an IC50 [4] of 3100 nM, an IC50 [5] of 1100 nM and an IC50 [6] of 10600 nM.

Work on Para-Hydroxymercuribenzoic acid yielded an IC50 [16] of 104000 nM.
